# Data reported in paper PMC4635973 (Journal of medicinal chemistry, 2015).
# Entries after “also recorded” stand apart in the source; their conditions may differ.
# T1: myostatin/ActRIIA-ECD complex binding with ALK4-ECD-Fc (Homo sapiens, UniProt O14793)
# T1 sequence (O14793 267-375): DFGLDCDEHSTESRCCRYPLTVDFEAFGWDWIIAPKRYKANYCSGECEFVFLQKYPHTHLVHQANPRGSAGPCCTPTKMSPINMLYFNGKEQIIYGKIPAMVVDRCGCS
# T2: activin A binding to ActRIIA-ECD-Fc (Homo sapiens, UniProt P08476)
# T2 sequence (P08476 311-426): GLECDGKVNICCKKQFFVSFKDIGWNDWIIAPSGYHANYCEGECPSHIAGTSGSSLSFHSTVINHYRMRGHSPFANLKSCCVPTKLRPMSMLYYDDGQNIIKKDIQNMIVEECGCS
# T3: activin A/ActRIIA-ECD complex binding to ALK4-ECD-Fc (Homo sapiens, UniProt P08476)
# T3 sequence (P08476 311-426): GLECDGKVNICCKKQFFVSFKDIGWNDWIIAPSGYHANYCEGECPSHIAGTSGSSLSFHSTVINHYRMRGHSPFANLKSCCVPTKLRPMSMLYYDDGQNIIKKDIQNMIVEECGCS
# B1: inhibin A: Purified inhibin A, naturally occurring activin antagonist, positive control in ovary culture (protein, UniProt P05111 233-366; P08476 311-426, looked up)
# Inhibin alpha chain: STPLMSWPWSPSALRLLQRPPEEPAAHANCHRVALNISFQELGWERWIVYPPSFIFHYCHGGCGLHIPPNLSLPVPGAPPTPAQPYSLLPGAQPCCAALPGTMRPLHVRTTSDGGYSFKYETVPNLLTQHCACI
# Inhibin beta A chain: GLECDGKVNICCKKQFFVSFKDIGWNDWIIAPSGYHANYCEGECPSHIAGTSGSSLSFHSTVINHYRMRGHSPFANLKSCCVPTKLRPMSMLYYDDGQNIIKKDIQNMIVEECGCS
# Tests used:
# [1] = tested on: activin A-mediated ovarian cell proliferation; assay: Ovary ex vivo culture and BrdU assay; type: cell-based, mouse; conditions: 1 nM activin A, ovaries of 4-day-old CD1 mice, 4 days
# How it was run: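 Ovaries from 4-day-old CD1 mice were cultured on 0.4-µm membrane inserts in DMEM/F12 with 0.03% BSA for 4 days. Treatments: 1 nM activin A with DMSO, 200 µM test compound, 4 nM Fst288 or 8 nM inhibin A. Then 10 µM BrdU for 24 h. Genomic DNA (150 ng, heat-denatured) was dot-blotted, probed with anti-BrdU and HRP secondary, detected by ECL and quantified by densitometry. Three independent experiments; one-way ANOVA with Tukey test.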
# [2] = target: T1, myostatin/ActRIIA-ECD complex binding with ALK4-ECD-Fc; assay: Blitz competition binding: myostatin/ActRIIA-ECD complex with ALK4-ECD-Fc; conditions: 25 µM compound
# How it was run: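 Myostatin and ActRIIA-ECD were premixed 1:2 molar, final 1.6 µM in PBS. Binding was to ALK4-ECD-Fc immobilized on a protein A Blitz biosensor (50 ng/mL, 120 s). Sensor dipped into complex with solvent or 25 µM test compound; 120 s association, 120 s dissociation in PBS. Wavelength shift recorded.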
# [3] = tested on: myostatin signaling in the −338FSHβ-Luc LβT2 cell line; assay: −338FSHβ-Luc LβT2 cell luciferase assay; type: cell-based, mouse; conditions: −338FSHβ-Luc LβT2 luciferase assay
# How it was run: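 Stably transfected −338FSHβ-Luc LβT2 cells (5 × 10^4/well) were treated for 6 h at 37 °C in serum-free, phenol red-free DMEM-F12 with 1% P/S. Treatments: 0.2 nM activin A or 0.2 nM myostatin with DMSO or a test-compound dilution series. Luciferase measured in lysates. Triplicates in three experiments. IC50 from sigmoidal variable-slope fit, reported as means ± SD.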
# [4] = tested on: activin-stimulated FSH in ovariectomized mice; assay: Serum FSH in ovariectomized mice; type: in vivo, mouse; conditions: 15 mg/kg s.c. every 12 h, 4 doses
# How it was run: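 Ovariectomized 12-week-old CD1 mice received s.c. test compound (15, 30 or 60 mg/kg) or vehicle (TBS or DMSO) twice daily for 2 days (4 doses). Fst288 control: 200 µg/kg, 3 doses. Serum FSH was measured by ELISA (sensitivity 0.35mIU/mL, 450 nm) as % of vehicle mean. 5–7 mice per group, 10 controls; one-way ANOVA with Tukey test.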
# ovariectomized mice = assay: Kidney and liver histology and behavior of treated ovariectomized mice; type: in vivo, mouse
# How it was run: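 Ovariectomized 12-week-old CD1 mice received s.c. vehicle or 60 mg/kg test compound twice daily for 2 days (4 doses). Kidney and liver were fixed in Modified Davidson's fixative for 5 days at 4 °C, embedded in paraffin and stained with H&E.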
# [5] = target: T2, activin A binding to ActRIIA-ECD-Fc; assay: Blitz competition binding: activin A with ActRIIA-ECD-Fc; conditions: 25 µM compound, activin A 1.6 µM
# How it was run: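 Protein A biosensor (Blitz) loaded with ActRIIA-ECD-Fc, then dipped into activin A (final 1.6 µM) with solvent control or a single 25 µM test compound. Association was 120 s and dissociation 120 s in PBS. Real-time wavelength shift recorded.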
# [6] = tested on: activin A-stimulated FSHβ promoter activation in −338FSHβ-luc LβT2 cells; assay: −338FSHβ-Luc LβT2 cell luciferase assay; type: cell-based; conditions: Mus musculus, 6 h, read-out: IC50 for activin A (selectivity test)
# [7] = target: T3, activin A/ActRIIA-ECD complex binding to ALK4-ECD-Fc; assay: Blitz competition binding: activin A/ActRIIA-ECD complex with ALK4-ECD-Fc; conditions: 25 µM compound, complex 1.6 µM
# How it was run: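 ALK4-ECD-Fc (50 ng/mL) was immobilized on a protein A Blitz biosensor for 120 s. Activin A and ActRIIA-ECD were premixed 1:2 molar, final 1.6 µM in PBS. The sensor was dipped into this complex with solvent or test compound (0.4, 1.6, 6.25, 25 µM) for 120 s association, then 120 s dissociation in PBS. Real-time wavelength shift recorded.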
Molecule,Inhibition of exogenous activin A-mediated ovarian cell proliferation (BrdU) ([1]; 200 µM compound),Blocking of myostatin/ActRIIA complex binding with ALK4 [2],"Selectivity, IC50 for activin A versus IC50 for myostatin [3]",Effect on serum FSH levels compared with control [4],"Histopathology of the kidney and liver tissue (H&E) (ovariectomized mice; 60 mg/kg s.c. twice daily, 4 doses, ovariectomized mice)","Behavior after injection (ovariectomized mice; s.c. injection, ovariectomized mice)","Adverse effects in efficacy studies (ovariectomized mice; treated mice, efficacy studies)",Interference with activin A binding with ActRIIA-ECD-Fc [5],IC50 [6],Antagonism of activin A/ActRIIA-ECD complex binding with ALK4-ECD-Fc [7],Inhibition of exogenous activin A-mediated ovarian cell proliferation (BrdU) ([1]; 8 nM)
CC(C)(O)C#Cc1ccc(CN2CCC[C@@H](CCC(=O)N3CCOCC3)C2)s1 [NUCC-474],only partially inhibited,–,–,–,–,–,–,–,–,–,–
CCn1c(-c2cccnc2)nc2cc(NC(=O)COC)cc(C(=O)NCc3ccccc3)c21 [NUCC-555],completely inhibited,no blocking activity,~10 fold,no significant effect,unchanged,normal behavior,No adverse effects,weakly interfere,5.37 ± 4.01 µM,nearly complete antagonist; also recorded: completely blocked,–
B1,–,–,–,–,–,–,–,–,–,–,completely inhibited
